# Measured values taken from ChEMBL document CHEMBL1158548, “Tetrahydrochromenoimidazoles as potassium-competitive acid blockers (P-CABs): structure-activity relationship of their antisecretory properties and their affinity toward the hERG channel” (J Med Chem, 2010).
# The source made the active and inactive calls. No cut-off for these calls is given here.
# Legend:
# [1] = Inhibition of H+/K+ ATPase in hog gastric mucosa by malachite green based competitive binding assay; type: tissue-based, Sus scrofa
# Procedure, shortened: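 Hog gastric mucosa H+/K+-ATPase, isolated enzyme; competitive binding assay run at pH 7.4; pIC50 reported as geometric mean of 4-5 measurements.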
# Gastric gland = assay: Inhibition of acid secretion in New Zealand White rabbit intact gastric glands assessed as [14C]dimethylaminopyridine accumulation by radioactivity; type: functional, tissue-based; conditions: Oryctolagus cuniculus
# Procedure, shortened: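 Gastric glands isolated intact from New Zealand rabbits; cellular activity read as reduced accumulation of the weak base 14C-dimethylaminopyridine; pIC50 given as geometric mean of 4-5 determinations.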
# Rattus norvegicus [2] = assay: Inhibition of pentagastrin-stimulated acid secretion in intraduodenally dosed perfused Sprague-Dawley rat Ghosh Schild model; type: functional; conditions: intraduodenal
# [3] = Octanol/aqueous KCl distribution coefficient, log D at pH 7.4 by potentiometric titration; type: physicochemical
# Procedure, shortened: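 Octanol/aqueous KCl distribution coefficient from potentiometric titrations across pH 2.0-11.0 at 25 °C.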
# [4] = Dissociation constant, pKa at pH 2.0 to 11.0 by potentiometric cosolvent titration; type: physicochemical
# [5] = Partition coefficient, log D by HPLC; type: physicochemical; conditions: octanol/water
# Procedure, shortened: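 logD by reversed-phase HPLC at 37 °C, calibrated with seven reference substances of known logD.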
# Canis familiaris [6] = assay: Inhibition of pentagastrin-stimulated acid secretion in po dosed Beagle dog fistula model assessed as elevation of intragastric pH after 4 hrs; type: functional, organism-based; conditions: Canis lupus familiaris
# Procedure, shortened: (§1)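 Surgically prepared fistula dogs; pentagastrin infused subcutaneously from 1 h after start of pH-metry over 22.5 h; drug or vehicle given orally in capsules 2.5 h after start; intragastric pH recorded continuously for 24 h with combined glass electrode and ambulatory pH meter; duration of pH >5 read from curves.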
# hERG (KCNH2) = hERG (KCNH2) (Homo sapiens, UniProt Q12809); assay: Inhibition of human ERG expressed in CHO-K1 cells at 10 uM by whole-cell patch clamp technique; type: cell-based; conditions: CHO-K1 cells that express human ERG
# hERG (KCNH2), sequence (Q12809 whole entry): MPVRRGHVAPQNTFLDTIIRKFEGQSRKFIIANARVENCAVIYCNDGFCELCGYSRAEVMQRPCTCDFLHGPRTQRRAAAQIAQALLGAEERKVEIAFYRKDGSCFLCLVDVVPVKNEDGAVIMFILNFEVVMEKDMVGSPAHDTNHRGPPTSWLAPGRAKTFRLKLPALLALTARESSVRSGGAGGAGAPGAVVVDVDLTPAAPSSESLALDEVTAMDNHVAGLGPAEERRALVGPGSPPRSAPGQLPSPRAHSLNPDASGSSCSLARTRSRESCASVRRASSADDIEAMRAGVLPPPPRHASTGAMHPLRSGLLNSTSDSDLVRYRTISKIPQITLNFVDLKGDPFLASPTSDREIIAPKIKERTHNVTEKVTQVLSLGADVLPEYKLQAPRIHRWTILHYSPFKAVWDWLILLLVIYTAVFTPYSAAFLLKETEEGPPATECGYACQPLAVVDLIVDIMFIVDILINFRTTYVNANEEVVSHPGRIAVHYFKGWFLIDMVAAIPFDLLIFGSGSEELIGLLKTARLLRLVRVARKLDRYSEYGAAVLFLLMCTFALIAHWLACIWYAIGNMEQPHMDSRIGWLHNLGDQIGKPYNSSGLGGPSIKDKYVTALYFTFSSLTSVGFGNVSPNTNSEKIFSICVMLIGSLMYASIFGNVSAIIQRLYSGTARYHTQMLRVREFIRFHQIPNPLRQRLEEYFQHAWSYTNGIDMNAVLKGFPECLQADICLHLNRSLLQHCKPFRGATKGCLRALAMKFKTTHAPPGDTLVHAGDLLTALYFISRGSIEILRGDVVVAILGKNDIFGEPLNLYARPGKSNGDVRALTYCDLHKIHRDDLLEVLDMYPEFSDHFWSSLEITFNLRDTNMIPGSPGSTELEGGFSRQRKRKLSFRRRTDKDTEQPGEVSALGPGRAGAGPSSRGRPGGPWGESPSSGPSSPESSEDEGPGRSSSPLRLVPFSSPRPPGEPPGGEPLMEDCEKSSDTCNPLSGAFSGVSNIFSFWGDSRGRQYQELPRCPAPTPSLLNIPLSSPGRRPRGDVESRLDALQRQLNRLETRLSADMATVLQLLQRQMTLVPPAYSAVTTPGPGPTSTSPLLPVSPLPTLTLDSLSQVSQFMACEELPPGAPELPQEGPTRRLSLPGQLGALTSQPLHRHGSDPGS
# Procedure, shortened: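 CHO-K1 cells stably transfected with hERG; whole-cell patch clamp recording of tail currents with test compound at 10 μM, three cells per compound; relative block of tail current amplitude given as arithmetic mean.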
# Canis familiaris [7] = assay: Inhibition of pentagastrin-stimulated acid secretion in po dosed Beagle dog fistula model assessed as elevation of intragastric pH; type: functional, organism-based; conditions: Canis lupus familiaris; procedure, shortened: as §1
# Rattus norvegicus [8] = assay: Inhibition of pentagastrin-stimulated acid secretion in Sprague-Dawley rat Ghosh Schild model at 3 umol/kg, intraduodenally; type: functional; conditions: intraduodenal
Compound,pIC50 [1],IC50 (Gastric gland),logD [3],pKa ([4]; read-out: pKa),logD [5],pKa [4],ED50 (Rattus norvegicus [2]),Activity (Canis familiaris [6]),inhibition at 10 µM (hERG (KCNH2)),Activity (Canis familiaris [7]),inhibition in vivo at 3 µmol/kg (Rattus norvegicus [8])
Cc1ccccc1[C@@H]1CCc2c(C(=O)N(C)C)cc3c(nc(C4CC4)n3C)c2O1,,,2.84,5.28,3.3,,0.1 µmol/kg,,6%,inactive,
Cc1nc2c3c(c(C(=O)N(C)C)cc2[nH]1)CC[C@@H](c1ccccc1C)O3,5.59,1950 nM,2.82,5.66,2.8,,0.5 µmol/kg,,11%,,
Cc1nc2c3c(c(C(=O)N(C)C)cc2n1C)CC[C@@H](c1ccccc1C1CC1)O3,4.8,3160 nM,3.18,5.63,3.1,,1.5 µmol/kg,,18%,,
Cc1nc2c3c(c(C(=O)N(C)C)cc2n1C)CC[C@@H](c1ccc2ccccc2c1)O3,4.1,63100 nM,3.37,5.57,3.2,,3 µmol/kg,,65%,,
COCc1ccccc1[C@@H]1CCc2c(C(=O)N(C)C)cc3c(nc(C)n3C)c2O1,4.7,15800 nM,1.9,5.61,2.6,,1.6 µmol/kg,,7%,,
Cc1nnc(-c2cc3c(nc(C)n3C)c3c2CC[C@@H](c2ccccc2C)O3)o1,4.6,5010 nM,,,3.3,5.17,0.6 µmol/kg,,27%,,
C#CCNC(=O)c1cc2c(nc(C)n2C)c2c1CC[C@@H](c1ccccc1C)O2,4.7,2000 nM,,,3.1,5.58,0.3 µmol/kg,,83%,,
Cc1ccccc1[C@@H]1CCc2c(C(=O)N3CCC3C(N)=O)cc3c(nc(C)n3C)c2O1 (stereo partly drawn),4.6,,,,2.3,,3 µmol/kg,,7%,,22%
Cc1nc2c3c(c(C(=O)N(C)C)cc2n1C)CC[C@@H](c1ccccc1Cl)O3,,1580 nM,2.86,5.45,3,,0.4 µmol/kg,,13%,,
Cc1nc2c3c(c(C(=O)N(C)C)cc2n1C)CC[C@@H](c1ccccc1F)O3,4.9,1580 nM,2.41,5.55,2.7,,0.5 µmol/kg,,9%,,
Cc1ccccc1[C@@H]1CCc2c(C(=O)N3CC(C)(O)C3)cc3c(nc(C)n3C)c2O1,4.7,79400 nM,,,2.5,,3 µmol/kg,,1%,,10%
CCc1ccccc1[C@@H]1CCc2c(C(=O)N(C)C)cc3c(nc(C)n3C)c2O1,5.4,1260 nM,,,3,,0.5 µmol/kg,,11%,inactive,
Cc1ccccc1[C@@H]1CCc2c(C(=O)N3CC(C(=O)N(C)C)C3)cc3c(nc(C)n3C)c2O1,4.9,79400 nM,,,2.5,,3 µmol/kg,,6%,,36%

# Now from value to molecule, other results behind:
pIC50 [1],IC50 (Gastric gland),logD [3],pKa ([4]; read-out: pKa),logD [5],pKa [4],Compound,ED50 (Rattus norvegicus [2]),Activity (Canis familiaris [6]),inhibition at 10 µM (hERG (KCNH2)),Activity (Canis familiaris [7]),inhibition in vivo at 3 µmol/kg (Rattus norvegicus [8])
6.1,200 nM,3.4,5.59,3.2,,Cc1cc(Cl)ccc1[C@@H]1CCc2c(C(=O)N(C)C)cc3c(nc(C)n3C)c2O1,0.1 µmol/kg,Active,-6%,,
6.3,1000 nM,2.32,5.66,2.7,,Cc1sccc1[C@@H]1CCc2c(C(=O)N(C)C)cc3c(nc(C)n3C)c2O1,0.3 µmol/kg,,18%,,
5.2,398 nM,3.43,5.49,3.2,,Cc1cc(Cl)ccc1[C@@H]1CCc2c(C(=O)N3CCC3)cc3c(nc(C)n3C)c2O1,0.15 µmol/kg,,48%,,
5.4,501 nM,3.42,5.48,3.2,,COC1CN(C(=O)c2cc3c(nc(C)n3C)c3c2CC[C@@H](c2ccc(Cl)cc2C)O3)C1,0.4 µmol/kg,,95%,,
4.9,794 nM,,,3,5.68,Cc1ccccc1[C@@H]1CCc2c(C(=O)NC3CC3)cc3c(nc(C)n3C)c2O1,0.3 µmol/kg,,43%,,
4.9,1260 nM,,,3.3,5.62,CCCOC1CN(C(=O)c2cc3c(nc(C)n3C)c3c2CC[C@@H](c2ccccc2C)O3)C1,0.2 µmol/kg,,94%,,
6,398 nM,3.66,5.36,3.3,,Cc1nc2c3c(c(C(=O)N(C)C)cc2n1C)CC[C@@H](c1ccc(Cl)cc1Cl)O3,0.3 µmol/kg,,59%,,
5.2,631 nM,,,2.9,5.66,COC1CN(C(=O)c2cc3c(nc(C)n3C)c3c2CC[C@@H](c2ccccc2C)O3)C1,0.3 µmol/kg,,18%,Active,
4.6,1000 nM,,,2.8,5.62,CC(=O)CNC(=O)c1cc2c(nc(C)n2C)c2c1CC[C@@H](c1ccccc1C)O2,0.3 µmol/kg,,63%,inactive,
5.3,1000 nM,2.36,5.65,2.7,,Cc1nc2c3c(c(C(=O)N(C)C)cc2n1C)CC[C@@H](c1ccc(F)cc1)O3,0.1 µmol/kg,,28%,,
4.9,1000 nM,,,2.9,5.71,CCNC(=O)c1cc2c(nc(C)n2C)c2c1CC[C@@H](c1ccccc1C)O2,0.12 µmol/kg,,24%,,
5.4,1260 nM,,,2.9,5.49,CON(C)C(=O)c1cc2c(nc(C)n2C)c2c1CC[C@@H](c1ccccc1C)O2,0.15 µmol/kg,,13%,,
